Source: ChEMBL document CHEMBL1177643, “Synthesis, DNA-binding ability and anticancer activity of benzothiazole/benzoxazole-pyrrolo[2,1-c][1,4]benzodiazepine conjugates” (Bioorg Med Chem, 2010)

Legend:
[1] = Growth inhibition of human […] cells after 48 hrs by sulforhodamine B assay; type: functional
Procedure, shortened: (§1)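 Panel of 60 human cancer cell lines; for each compound, dose–response curves per cell line measured at a minimum of five concentrations at 10-fold dilutions. Cells exposed continuously to drug for 48 h, and growth was read out by sulforhodamine B staining.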

[2] = test system: ACHN; assay: Growth inhibition of human ACHN cells after 48 hrs by sulforhodamine B assay; type: functional
Procedure, shortened: (§2)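 Dose–response in each cell line over at least five concentrations at 10-fold dilutions, with 48 h continuous exposure and sulforhodamine B read-out.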

[3] = test system: NCI-H322M; assay: Growth inhibition of human NCI-H322M cells after 48 hrs by sulforhodamine B assay; type: functional; procedure, shortened: as §1
[4] = test system: A-375; assay: Cell cycle arrest in human A375 cells assessed as accumulation at G1 phase at 2 uM after 24 hrs using propidium iodide staining by flow cytometry; type: functional
Procedure, shortened: (§3)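 A375 cells (5×10^5) grown 24 h, then exposed to compound 24 h (DMSO control). Trypsin–EDTA harvest, fixed in ice-cold 70% ethanol at 4 °C 30 min, RNase A 37 °C 30 min, propidium iodide staining. DNA content measured by flow cytometry on 20,000 events, gated as sub-G1/G0, G1, S and G2/M.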

[5] = test system: SF-268; assay: Growth inhibition of human SF268 cells after 48 hrs by sulforhodamine B assay; type: functional; details: SF-268, 48 h; procedure, shortened: as §1
[6] = test system: A-375; assay: Cell cycle arrest in human A375 cells assessed as accumulation at S phase at 2 uM after 24 hrs using propidium iodide staining by flow cytometry; type: functional; procedure, shortened: as §3
[7] = test system: SK-MEL-5; assay: Growth inhibition of human SK-MEL-5 cells after 48 hrs by sulforhodamine B assay; type: functional; details: SK-MEL-5, 48 h; procedure, shortened: as §1
[8] = test system: IGROV-1; assay: Growth inhibition of human IGROV1 cells after 48 hrs by sulforhodamine B assay; type: functional; details: IGROV-1, 48 h; procedure, shortened: as §1
[9] = test system: A-375; assay: Cell cycle arrest in human A375 cells assessed as accumulation at G2/M phase at 2 uM after 24 hrs using propidium iodide staining by flow cytometry; type: functional; procedure, shortened: as §3
[10] = test system: MCF7; assay: Growth inhibition of human MCF7 cells after 48 hrs by sulforhodamine B assay; type: functional; details: MCF7, 48 h; procedure, shortened: as §1
[11] = test system: EKVX; assay: Growth inhibition of human EKVX cells after 48 hrs by sulforhodamine B assay; type: functional; procedure, shortened: as §2
[12] = test system: A498; assay: Growth inhibition of human A498 cells after 48 hrs by sulforhodamine B assay; type: functional; details: A498, 48 h; procedure, shortened: as §2
[13] = test system: SNB-75; assay: Growth inhibition of human SNB75 cells after 48 hrs by sulforhodamine B assay; type: functional; details: SNB-75, 48 h; procedure, shortened: as §1
[14] = test system: HCT-15; assay: Growth inhibition of human HCT15 cells after 48 hrs by sulforhodamine B assay; type: functional; details: HCT-15, 48 h; procedure, shortened: as §1
[15] = test system: SF-295; assay: Growth inhibition of human SF295 cells after 48 hrs by sulforhodamine B assay; type: functional; details: SF-295, 48 h; procedure, shortened: as §1
[16] = test system: UACC-257; assay: Growth inhibition of human UACC257 cells after 48 hrs by sulforhodamine B assay; type: functional; details: UACC-257, 48 h; procedure, shortened: as §1
[17] = test system: OVCAR-8; assay: Growth inhibition of human OVCAR8 cells after 48 hrs by sulforhodamine B assay; type: functional; details: OVCAR-8, 48 h; procedure, shortened: as §1
[18] = test system: CAKI-1; assay: Growth inhibition of human Caki1 cells after 48 hrs by sulforhodamine B assay; type: functional; details: CAKI-1, 48 h; procedure, shortened: as §2
[19] = test system: M14; assay: Growth inhibition of human M14 cells after 48 hrs by sulforhodamine B assay; type: functional; details: M14, 48 h; procedure, shortened: as §1
[20] = test system: LOX IMVI; assay: Growth inhibition of human LOXIMVI cells after 48 hrs by sulforhodamine B assay; type: functional; procedure, shortened: as §1
[21] = test system: K562; assay: Growth inhibition of human K562 cells after 48 hrs by sulforhodamine B assay; type: functional; details: K562, 48 h; procedure, shortened: as §1
[22] = test system: MOLT-4; assay: Growth inhibition of human MOLT4 cells after 48 hrs by sulforhodamine B assay; type: functional; details: MOLT-4, 48 h; procedure, shortened: as §1
[23] = test system: MDA-MB-435; assay: Growth inhibition of human MDA-MB-435 cells after 48 hrs by sulforhodamine B assay; type: functional; details: MDA-MB-435, 48 h; procedure, shortened: as §1
[24] = test system: SF-539; assay: Growth inhibition of human SF539 cells after 48 hrs by sulforhodamine B assay; type: functional; details: SF-539, 48 h; procedure, shortened: as §1
[25] = test system: Calf thymus DNA; assay: Binding affinity to calf thymus duplex-form DNA assessed as melting temperature at 1:5 compound/DNA ratio after 18 hrs; type: nucleic-acid assay; details: Bos taurus
[26] = test system: MDA-MB-231; assay: Growth inhibition of human MDA-MB-231 cells after 48 hrs by sulforhodamine B assay; type: functional; details: MDA-MB-231, 48 h; procedure, shortened: as §1
[27] = test system: COLO 205; assay: Growth inhibition of human COLO205 cells after 48 hrs by sulforhodamine B assay; type: functional; details: COLO 205, 48 h; procedure, shortened: as §2
[28] = test system: U-251; assay: Growth inhibition of human U251 cells after 48 hrs by sulforhodamine B assay; type: functional; details: U-251, 48 h; procedure, shortened: as §1
[29] = test system: A-375; assay: Cell cycle arrest in human A375 cells assessed as accumulation at G0 phase at 2 uM after 24 hrs using propidium iodide staining by flow cytometry; type: functional; procedure, shortened: as §3
[30] = test system: T47D; assay: Growth inhibition of human T47D cells after 48 hrs by sulforhodamine B assay; type: functional; procedure, shortened: as §1
[31] = test system: BT-549; assay: Growth inhibition of human BT549 cells after 48 hrs by sulforhodamine B assay; type: functional; details: BT-549, 48 h; procedure, shortened: as §2
[32] = test system: SNB-19; assay: Growth inhibition of human SNB19 cells after 48 hrs by sulforhodamine B assay; type: functional; details: SNB-19, 48 h; procedure, shortened: as §1
[33] = test system: NCI-H522; assay: Growth inhibition of human NCI-H522 cells after 48 hrs by sulforhodamine B assay; type: functional; details: NCI-H522, 48 h; procedure, shortened: as §1
[34] = test system: PC-3; assay: Growth inhibition of human PC3 cells after 48 hrs by sulforhodamine B assay; type: functional; details: PC-3, 48 h; procedure, shortened: as §1
[35] = test system: SK-MEL-2; assay: Growth inhibition of human SK-MEL-2 cells after 48 hrs by sulforhodamine B assay; type: functional; details: SK-MEL-2, 48 h; procedure, shortened: as §1
[36] = test system: HL-60; assay: Growth inhibition of human HL-60(TB) cells after 48 hrs by sulforhodamine B assay; type: functional; details: HL-60, 48 h; procedure, shortened: as §1
[37] = test system: OVCAR-4; assay: Growth inhibition of human OVCAR4 cells after 48 hrs by sulforhodamine B assay; type: functional; details: OVCAR-4, 48 h; procedure, shortened: as §1
[38] = test system: NCI-H226; assay: Growth inhibition of human NCI-H226 cells after 48 hrs by sulforhodamine B assay; type: functional; details: NCI-H226, 48 h; procedure, shortened: as §1
[39] = test system: UO-31; assay: Growth inhibition of human UO31 cells after 48 hrs by sulforhodamine B assay; type: functional; details: UO-31, 48 h; procedure, shortened: as §1
[40] = test system: 786-0; assay: Growth inhibition of human 786-0 cells after 48 hrs by sulforhodamine B assay; type: functional; details: 786-0, 48 h; procedure, shortened: as §2
[41] = test system: HOP-92; assay: Growth inhibition of human HOP92 cells after 48 hrs by sulforhodamine B assay; type: functional; details: HOP-92, 48 h; procedure, shortened: as §1
[42] = test system: OVCAR-3; assay: Growth inhibition of human OVCAR-3 cells after 48 hrs by sulforhodamine B assay; type: functional; details: OVCAR-3, 48 h; procedure, shortened: as §1
[43] = test system: SR; assay: Growth inhibition of human SR cells after 48 hrs by sulforhodamine B assay; type: functional; procedure, shortened: as §1
[44] = test system: KM12; assay: Growth inhibition of human KM12 cells after 48 hrs by sulforhodamine B assay; type: functional; details: KM12, 48 h; procedure, shortened: as §1
[45] = test system: SK-MEL-28; assay: Growth inhibition of human SK-MEL-28 cells after 48 hrs by sulforhodamine B assay; type: functional; details: SK-MEL-28, 48 h; procedure, shortened: as §1

**Q.** Which GI50 [1] does the source give for `COc1cc2c(cc1OCCCCC(=O)Nc1ccc(-c3nc4ccccc4s3)cc1)N=C[C@@H]1CCCN1C2=O` here?
**A.** Its GI50 is 1.45 µM.

**Q.** What about the GI50 [2] of the same compound?
**A.** The GI50 was 3.02 µM.

**Q.** What about the GI50 [3] of the same compound?
**A.** The GI50 was 2.82 µM.

**Q.** What about the Activity [4] of the same compound?
**A.** The Activity was 73.34%.

**Q.** What about the GI50 [5] of the same compound?
**A.** Its GI50 is 2.04 µM.

**Q.** And the Activity [6]?
**A.** Its Activity is 6.15%.

**Q.** And the GI50 [7]?
**A.** The GI50 was 1.78 µM.

**Q.** And the GI50 [8]?
**A.** The GI50 was 0.692 µM.

**Q.** And the Activity [9]?
**A.** Its Activity is 5.41%.

**Q.** What about the GI50 [10] of the same compound?
**A.** Its GI50 is 0.724 µM.

**Q.** What about the GI50 [11] of the same compound?
**A.** The GI50 was 2.45 µM.

**Q.** What about the GI50 [12] of the same compound?
**A.** Its GI50 is 1.86 µM.

**Q.** And the GI50 [13]?
**A.** The GI50 was 1.82 µM.

**Q.** What about the GI50 [14] of the same compound?
**A.** The GI50 was 2.82 µM.

**Q.** And the GI50 [15]?
**A.** The GI50 was 0.55 µM.

**Q.** And the GI50 [16]?
**A.** The GI50 was 1.74 µM.

**Q.** And the GI50 [17]?
**A.** Its GI50 is 1.55 µM.

**Q.** And the GI50 [18]?
**A.** Its GI50 is 2.19 µM.

**Q.** What about the GI50 [19] of the same compound?
**A.** The GI50 was 1.55 µM.

**Q.** And the GI50 [20]?
**A.** The GI50 was 1.55 µM.

**Q.** And the GI50 [21]?
**A.** Its GI50 is 1.74 µM.

**Q.** What about the GI50 [22] of the same compound?
**A.** The GI50 was 1.62 µM.

**Q.** And the GI50 [23]?
**A.** The GI50 was 1.78 µM.

**Q.** And the GI50 [24]?
**A.** Its GI50 is 1.58 µM.

**Q.** What about the ΔTm [25] of the same compound?
**A.** The ΔTm was 0.5 °C.

**Q.** And the GI50 [26]?
**A.** The GI50 was 2.09 µM.

**Q.** What about the GI50 [27] of the same compound?
**A.** Its GI50 is 1.7 µM.

**Q.** And the GI50 [28]?
**A.** Its GI50 is 1.91 µM.

**Q.** What about the Activity [29] of the same compound?
**A.** Its Activity is 15.1%.

**Q.** What about the GI50 [30] of the same compound?
**A.** The GI50 was 1.95 µM.

**Q.** What about the GI50 [31] of the same compound?
**A.** Its GI50 is 1.12 µM.

**Q.** What about the GI50 [32] of the same compound?
**A.** Its GI50 is 2.69 µM.

**Q.** What about the GI50 [33] of the same compound?
**A.** The GI50 was 0.977 µM.

**Q.** And the GI50 [34]?
**A.** The GI50 was 2.04 µM.

**Q.** And the GI50 [35]?
**A.** The GI50 was 1.95 µM.

**Q.** What about the GI50 [36] of the same compound?
**A.** The GI50 was 1.78 µM.

**Q.** What about the GI50 [37] of the same compound?
**A.** Its GI50 is 2.82 µM.

**Q.** What about the GI50 [38] of the same compound?
**A.** Its GI50 is 2.88 µM.

**Q.** And the GI50 [39]?
**A.** The GI50 was 1.66 µM.

**Q.** What about the GI50 [40] of the same compound?
**A.** Its GI50 is 1.55 µM.

**Q.** What about the GI50 [41] of the same compound?
**A.** Its GI50 is 1.74 µM.

**Q.** What about the GI50 [42] of the same compound?
**A.** The GI50 was 1.86 µM.

**Q.** And the GI50 [43]?
**A.** Its GI50 is 0.55 µM.

**Q.** What about the GI50 [44] of the same compound?
**A.** The GI50 was 2.95 µM.

**Q.** And the GI50 [45]?
**A.** The GI50 was 2.24 µM.
